The source made the active and inactive calls. The calls are words filed in the database; no cut-off is given here.
Assays:
Trypanosoma brucei [1] = assay: Antitrypanosomal activity against Trypanosoma brucei 427 bloodstream forms assessed as inhibition of parasite growth incubated for 48 hrs by hemocytometry; format: functional, organism-based
L6 = assay: Cytotoxicity against rat L6 cells after 6 days using alamar blue staining based fluorescence assay; format: cell-based; conditions: L6, 144 h
Summary of the method: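 Rat skeletal muscle L6 cells seeded at 1 × 10⁴ ml⁻¹ in medium containing graded compound concentrations and held 6 days at 37 °C. Alamar Blue then added, with fluorescence read after a further 8 h.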

[2] = Selectivity index, ratio of IC50 for rat L6 cells to IC50 for Trypanosoma brucei bloodstream forms; format: toxicity, cell-based; conditions: read-out: Ratio IC50
Trypanosoma cruzi = assay: Antitrypanosomal activity against Trypanosoma cruzi CL Brener clone epimastigotes assessed as inhibition of parasite growth incubated for 5 days by hemocytometry; conditions: 120 h
Trypanosoma brucei [3] = assay: Antitrypanosomal activity against Trypanosoma brucei bloodstream forms assessed as inhibition parasite growth at 5 ug/ml; format: functional
Trypanosoma brucei [4] = assay: Antitrypanosomal activity against Trypanosoma brucei relative to rimantadine; format: functional
Trypanosoma brucei [5] = assay: Antitrypanosomal activity against Trypanosoma brucei relative to amantadine; format: functional
Trypanosoma brucei [6] = assay: Antitrypanosomal activity against Trypanosoma brucei bloodstream form assessed as inhibition parasite growth

| IC50 (Trypanosoma brucei [1]) [nM] | IC90 (Trypanosoma brucei [1]) [nM] | IC50 (Trypanosoma brucei [1]; Trypanosoma brucei, 427, 48 h) [nM] | IC90 (Trypanosoma brucei [1]; Trypanosoma brucei, 427, 48 h) [nM] | SMILES | other results |
| --- | --- | --- | --- | --- | --- |
| 134 | 276 | – | – | C[C@@H]1NC2(C(=O)N(CC(=O)NO)C1=O)C1CC3CC(C1)CC2C3 (stereo partly specified) [listing 1 of 2 here] | – |
| 1150 | 1710 | – | – | O=C(CN1C(=O)CNC2(CCCCCC2)C1=O)NO [listing 1 of 2 here] | – |
| 162 | 327 | – | – | CN1CC(=O)N(CC(=O)NO)C(=O)C12CCCCCCC2 [listing 1 of 2 here] | – |
| 405 | 909 | – | – | C[C@@H]1NC2(C(=O)N(CC(=O)NO)C1=O)C1CC3CC(C1)CC2C3 (stereo partly specified) [listing 2 of 2 here] | – |
| 311 | 717 | – | – | CN1CC(=O)N(CC(=O)NO)C(=O)C12CCCCCC2 [listing 1 of 2 here] | – |
| – | – | 125 | 270 | C[C@@H]1NC2(CCCCCCC2)C(=O)N(CC(=O)NO)C1=O [listing 2 of 2 here] | – |
| 42 | 80 | – | – | O=C(CN1C(=O)[C@H](Cc2ccccc2)NC2(C1=O)C1CC3CC(C1)CC2C3)NO (stereo partly specified) [listing 1 of 2 here] | – |
| 6.8 | 11.5 | – | – | O=C(CN1C(=O)[C@H](Cc2ccccc2)NC2(C1=O)C1CC3CC(C1)CC2C3)NO (stereo partly specified) [listing 2 of 2 here] | IC50 (L6): 10400 nM; selectivity ratio [2]: 1500; IC50 (Trypanosoma brucei [6]): 332 nM; IC50 (Trypanosoma cruzi): 210 nM; IC90 (Trypanosoma cruzi): 360 nM |
| – | – | 158 | 300 | CN1CC(=O)N(CC(=O)NO)C(=O)C12CCCCCCC2 [listing 2 of 2 here] | – |
| – | – | 285 | 673 | CN1CC(=O)N(CC(=O)NO)C(=O)C12CCCCCC2 [listing 2 of 2 here] | – |

The next lines start with the compound.

| SMILES | IC50 (Trypanosoma brucei [1]) [nM] | IC90 (Trypanosoma brucei [1]) [nM] | IC50 (Trypanosoma brucei [1]; Trypanosoma brucei, 427, 48 h) [nM] | IC90 (Trypanosoma brucei [1]; Trypanosoma brucei, 427, 48 h) [nM] | other results |
| --- | --- | --- | --- | --- | --- |
| O=C(CN1C(=O)CNC2(C1=O)C1CC3CC(C1)CC2C3)NO (stereo unspecified) [listing 1 of 2 here] | – | – | 90 | 155 | IC50 (L6): > 325000 nM; selectivity ratio [2]: > 3600; IC50 (Trypanosoma cruzi): 5510 nM; IC90 (Trypanosoma cruzi): 11100 nM |
| O=C(CN1C(=O)[C@H](Cc2ccccc2)NC2(CCCCCCC2)C1=O)NO [listing 1 of 2 here] | – | – | 29 | 39 | IC50 (L6): 93800 nM; selectivity ratio [2]: 3200 |
| O=C(CN1C(=O)CNC2(C1=O)C1CC3CC(C1)CC2C3)NO (stereo unspecified) [listing 2 of 2 here] | 79 | 148 | – | – | – |
| O=C(CN1C(=O)C(Cc2ccccc2)NC2(C1=O)C1CC3CC(C1)CC2C3)NO (racemic; form 2) | 18 | 24 | – | – | – |
| CN1CC(=O)NC(=O)C12C1CC3CC(C1)CC2C3 (stereo unspecified) | – | – | – | – | inhibition of growth at 5 µg/mL (Trypanosoma brucei [3]; read-out: GI): 40% |
| O=C1ON=C2C3CC4CC(C3)CC12C4 | – | – | – | – | Ratio IC50 (Trypanosoma brucei [4]): 3; Ratio IC50 (Trypanosoma brucei [5]): 45 |
| O=C(CN1C(=O)[C@@H](Cc2ccccc2)NC2(C1=O)C1CC3CC(C1)CC2C3)NO (stereo partly specified) [listing 1 of 2 here] | – | – | 9.1 | – | IC50 (L6): 11600 nM; selectivity ratio [2]: 1300; IC50 (Trypanosoma brucei [6]): 106 nM |
| C[C@@H]1NC2(CCCCCCC2)C(=O)N(CC(=O)NO)C1=O [listing 1 of 2 here] | 134 | 259 | – | – | – |
| O=C(CN1C(=O)[C@@H](Cc2ccccc2)NC2(C1=O)C1CC3CC(C1)CC2C3)NO (stereo partly specified) [listing 2 of 2 here] | – | 14 | – | – | – |
| O=C(CN1C(=O)CNC2(CCCCCC2)C1=O)NO [listing 2 of 2 here] | – | – | 1870 | 2530 | – |
| O=C(CN1C(=O)[C@H](Cc2ccccc2)NC2(CCCCCCC2)C1=O)NO [listing 2 of 2 here] | 25 | 35 | – | – | – |
| CN1CC(=O)N(CC(=O)NO)C(=O)C12C1CC3CC(C1)CC2C3 (stereo unspecified) [listing 1 of 2 here] | – | – | 193 | 328 | IC50 (L6): 40400 nM; selectivity ratio [2]: 210; IC50 (Trypanosoma cruzi): 3620 nM; IC90 (Trypanosoma cruzi): 5990 nM |
| O=C(CN1C(=O)CNC2(CCCCCCC2)C1=O)NO [listing 1 of 2 here] | 266 | 495 | – | – | – |
| CN1CC(=O)N(CC(=O)NO)C(=O)C12C1CC3CC(C1)CC2C3 (stereo unspecified) [listing 2 of 2 here] | 340 | 622 | – | – | – |
| O=C(CN1C(=O)CNC2(CCCCCCC2)C1=O)NO [listing 2 of 2 here] | – | – | 300 | 635 | – |
| O=C(CN1C(=O)C(Cc2ccccc2)NC2(C1=O)C1CC3CC(C1)CC2C3)NO (racemic; form 1) | – | – | 17 | 26 | IC50 (L6): 23700 nM; selectivity ratio [2]: 1400; IC50 (Trypanosoma brucei [6]): 285 nM |
| O=C1CNC2(C(=O)N1)C1CC3CC(C1)CC2C3 (stereo unspecified) | – | – | – | – | growth inhibition (GI) (Trypanosoma brucei [3]): inactive |

From ChEMBL document CHEMBL1800014, “Novel lipophilic acetohydroxamic acid derivatives based on conformationally constrained spiro carbocyclic 2,6-diketopiperazine scaffolds with potent trypanocidal activity” (J Med Chem, 2011)
